Usually MIC stands for the lowest concentration that inhibits growth of the organism. One may read the IC50 as the concentration needed to halve the response being measured.

The results in this text go back to ChEMBL document CHEMBL3877325, “Novel salicylanilides from 4,5-dihalogenated salicylic acids: Synthesis, antimicrobial activity and cytotoxicity” (Bioorg Med Chem, 2017).

In brackets after ≈: the same amount, converted by molar mass.

The test system of series [1] is Mycobacterium kansasii. The series can be described thus: Antimycobacterial activity against Mycobacterium kansasii isolate 235/80 after 21 days by micromethod. It is filed as functional. Particulars: isolate 235/80, 504 h. The procedure, abridged:
(§1)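 MIC in Šula's semisynthetic medium at 37 °C, read after 7, 14 and 21 days. Inoculum is strain dilution 10^-4; 235/80 is a collection strain and 6509/96 a clinical isolate. Compounds are added as DMSO solutions at 500, 250, 125, 62.5, 32, 16, 8, 4, 2, 1 and 0.5 µM. INH (in sterile water) and PAS are the reference drugs.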

The test system of series [2] is Mycobacterium tuberculosis. In words: Antimycobacterial activity against Mycobacterium tuberculosis H37Rv My 331/88 after 21 days by micromethod. Particulars: H37Rv My 331/88, 504 h. It is filed as functional. Summed up: (§2)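 MIC micromethod in Šula's semisynthetic medium at 37 °C, read after 14 and 21 days. Compounds added as DMSO solutions at 500 down to 0.5 µM (twofold-type series: 500, 250, 125, 62.5, 32, 16, 8, 4, 2, 1, 0.5 µM). Isoniazid standard given in sterile water.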

The subject of series [3] is Mycobacterium kansasii. In words: Antimycobacterial activity against Mycobacterium kansasii isolate 235/80 after 7 days by micromethod. Particulars: isolate 235/80, 168 h. It is filed as functional. Summed up: as §1
The nature of series [4]: Selectivity index, ratio of IC50 for human HepG2 cells to MIC for Mycobacterium tuberculosis H37Rv after 21 days. It is filed as toxicity, cell-based. The settings on record: HepG2 cells versus Mycobacterium tuberculosis H37Rv, read-out: Selectivity Index. Summed up: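 HepG2 cells (passages 33-37) seeded at 1 × 10^4 per well and treated next day with 0.1–100 µM in triplicate. After 24 h at 37 °C, 5% CO2, MTS reagent added for 2 h and absorbance read at 490 nm. IC50 taken from viability relative to untreated control, then divided by the 21-day H37Rv MIC.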

Series [5] has as its system Mycobacterium tuberculosis. In words: Antimycobacterial activity against Mycobacterium tuberculosis H37Rv My 331/88 after 14 days by micromethod. It is filed as functional. The settings on record: H37Rv My 331/88, 336 h. Summed up: as §2
The subject of series [6] is Mycobacterium kansasii. In words: Antimycobacterial activity against Mycobacterium kansasii isolate 6509/96 after 21 days by micromethod. It is filed as functional. Particulars: isolate 6509/96, 504 h. Summed up: as §1
Series [7] concerns Mycobacterium kansasii. The series can be described thus: Antimycobacterial activity against Mycobacterium kansasii isolate 235/80 after 14 days by micromethod. Particulars: isolate 235/80, 336 h. It is filed as functional. Summed up:
as §1

Series [8] has as its system Mycobacterium avium. The series can be described thus: Antimycobacterial activity against Mycobacterium avium My 330/80 after 14 days by micromethod. It is filed as functional. The settings on record: My 330/80, 336 h. The procedure, abridged: (§3)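 M. avium My 330/80 (collection strain) inoculated at 10^-5 dilution into Šula's semisynthetic medium. Compounds added from DMSO solutions at 500, 250, 125, 62.5, 32, 16, 8, 4, 2, 1 and 0.5 µM. MIC determined by micromethod at 37 °C, read after 14 and 21 days.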

The subject of series [9] is Mycobacterium kansasii. The series can be described thus: Antimycobacterial activity against Mycobacterium kansasii isolate 6509/96 after 14 days by micromethod. Particulars: isolate 6509/96, 336 h. It is filed as functional. The procedure, abridged:
as §1

Series [10] has as its system Mycobacterium kansasii. The series can be described thus: Antimycobacterial activity against Mycobacterium kansasii isolate 6509/96 after 7 days by micromethod. It is filed as functional. Particulars: isolate 6509/96, 168 h. The procedure, abridged: as §1
Series [11] relates to Mycobacterium avium. The series can be described thus: Antimycobacterial activity against Mycobacterium avium My 330/80 after 21 days by micromethod. It is filed as functional. The settings on record: My 330/80, 504 h. Summed up:
as §3

Series [12] can be described thus: Cytotoxicity against human HepG2 cells assessed as reduction in cell viability after 24 hrs by MTS assay. It is filed as toxicity, cell-based. The procedure, abridged:
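HepG2 cells (passages 33-37) are grown in MEM with 10% FBS, L-glutamine and non-essential amino acids. They are seeded at 1 × 10^4 cells/well and treated next day with 0.1-100 µM in triplicate for 24 h at 37 °C, 5% CO2. MTS reagent is added for 2 h and A490 read.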
In general terms: Tetrazolium dyes change colour on reduction, which living cells bring about.

Take `O=C(Nc1ccc(Cl)c(Cl)c1)c1cc(Br)c(Cl)cc1O`: the MIC against Mycobacterium kansasii [1] is 8 µM (≈ 3.16 µg/mL); in series [2] it was 4 µM (≈ 1.58 µg/mL); in the series on Mycobacterium kansasii [3], 8 µM (≈ 3.16 µg/mL); in [5] it was 2 µM (≈ 0.791 µg/mL); against Mycobacterium kansasii [6], 8 µM (≈ 3.16 µg/mL); in the series on Mycobacterium kansasii [7] it was 8 µM (≈ 3.16 µg/mL). Further, the minimal inhibitory concentration (MIC) in the series with Mycobacterium avium [8] was 125 µM (≈ 49.4 µg/mL); in the series on Mycobacterium kansasii [9] it was 8 µM (≈ 3.16 µg/mL); against Mycobacterium kansasii [10], 8 µM (≈ 3.16 µg/mL); against Mycobacterium avium [11] it was 125 µM (≈ 49.4 µg/mL). For the same compound, in [4], the selectivity ratio at 504 h is 1.91. Also, in [12], the IC50 at 24 h turned out to be 7.65 µM.

For `O=C(Nc1cc(C(F)(F)F)cc(C(F)(F)F)c1)c1cc(Br)c(Br)cc1O`, the MIC with Mycobacterium kansasii [1] was found to be 8 µM (≈ 4.06 µg/mL); in [2], 2 µM (≈ 1.01 µg/mL); against Mycobacterium kansasii [3] it was 4 µM (≈ 2.03 µg/mL); in series [5], 2 µM (≈ 1.01 µg/mL); in the series on Mycobacterium kansasii [6], 8 µM (≈ 4.06 µg/mL); against Mycobacterium kansasii [7], 8 µM (≈ 4.06 µg/mL). Besides, the MIC came out at 16 µM (≈ 8.11 µg/mL) against Mycobacterium avium [8], 8 µM (≈ 4.06 µg/mL) against Mycobacterium kansasii [9], 8 µM (≈ 4.06 µg/mL) against Mycobacterium kansasii [10] and 32 µM (≈ 16.2 µg/mL) against Mycobacterium avium [11]. In series [4], the selectivity ratio at 504 h came out at 1.5. Also, in series [12], the IC50 at 24 h was 3 µM.

With `O=C(Nc1ccc(C(F)(F)F)cc1)c1ccc(Cl)cc1O`, the MIC in the series on Mycobacterium kansasii [1] came out at 4 µM (≈ 1.26 µg/mL); in series [2] it was 4 µM (≈ 1.26 µg/mL); in the series with Mycobacterium kansasii [3] it was 2 µM (≈ 0.631 µg/mL); in series [5] it was 4 µM (≈ 1.26 µg/mL); in the series on Mycobacterium kansasii [6] it was 4 µM (≈ 1.26 µg/mL); against Mycobacterium kansasii [7] it was 4 µM (≈ 1.26 µg/mL). Besides, the minimum inhibitory concentration (MIC) with Mycobacterium avium [8] turned out to be 8 µM (≈ 2.53 µg/mL); against Mycobacterium kansasii [9], 2 µM (≈ 0.631 µg/mL); with Mycobacterium kansasii [10], 2 µM (≈ 0.631 µg/mL); in the series on Mycobacterium avium [11], 8 µM (≈ 2.53 µg/mL). Also, the selectivity ratio at 504 h in [4] amounted to 0.66. For the same compound, the IC50 at 24 h in series [12] stood at 2.64 µM.

Turning to `O=C(Nc1cc(C(F)(F)F)cc(C(F)(F)F)c1)c1cc(Cl)ccc1O` [IMD-0354], the MIC against Mycobacterium kansasii [1] was determined as 16 µM (≈ 6.14 µg/mL); in [2], 8 µM (≈ 3.07 µg/mL); against Mycobacterium kansasii [3], 8 µM (≈ 3.07 µg/mL); in [5] it was 4 µM (≈ 1.53 µg/mL); against Mycobacterium kansasii [6], 16 µM (≈ 6.14 µg/mL); against Mycobacterium kansasii [7] it was 16 µM (≈ 6.14 µg/mL). Moreover, the MIC turned out to be 32 µM (≈ 12.3 µg/mL) in the series with Mycobacterium avium [8], 16 µM (≈ 6.14 µg/mL) in the series with Mycobacterium kansasii [9], 8 µM (≈ 3.07 µg/mL) against Mycobacterium kansasii [10] and 32 µM (≈ 12.3 µg/mL) against Mycobacterium avium [11]. In series [4], the selectivity ratio at 504 h came out at 1.27. The IC50 at 24 h in series [12] was 10.2 µM.

For the compound `O=C(Nc1cc(C(F)(F)F)cc(C(F)(F)F)c1)c1ccc(Br)cc1O`, the MIC was found to be 16 µM (≈ 6.85 µg/mL) against Mycobacterium kansasii [1]; 4 µM (≈ 1.71 µg/mL) in series [2]; 8 µM (≈ 3.43 µg/mL) against Mycobacterium kansasii [3]; 2 µM (≈ 0.856 µg/mL) in series [5]; 16 µM (≈ 6.85 µg/mL) in the series on Mycobacterium kansasii [6]; 8 µM (≈ 3.43 µg/mL) in the series with Mycobacterium kansasii [7]. The MIC amounted to 32 µM (≈ 13.7 µg/mL) against Mycobacterium avium [8], 16 µM (≈ 6.85 µg/mL) against Mycobacterium kansasii [9], 8 µM (≈ 3.43 µg/mL) against Mycobacterium kansasii [10] and 32 µM (≈ 13.7 µg/mL) in the series with Mycobacterium avium [11]. The selectivity ratio at 504 h in series [4] is 2.02. Further, the IC50 at 24 h in [12] stood at 8.08 µM.

`NNC(=O)c1ccncc1` [ISONIAZID]: the minimum inhibitory concentration (MIC) in the series with Mycobacterium kansasii [1] was above 250 µM; in [2], 1 µM (≈ 0.137 µg/mL); against Mycobacterium kansasii [3], above 250 µM; in series [5], 0.5 µM (≈ 0.0686 µg/mL); with Mycobacterium kansasii [6] it was 8 µM (≈ 1.1 µg/mL); in the series on Mycobacterium kansasii [7] it was above 250 µM. Further, the MIC against Mycobacterium avium [8] was above 250 µM; in the series on Mycobacterium kansasii [9] it was 8 µM (≈ 1.1 µg/mL); in the series on Mycobacterium kansasii [10] it was 4 µM (≈ 0.549 µg/mL); against Mycobacterium avium [11], above 250 µM.

As for `O=C(Nc1ccc(C(F)(F)F)cc1)c1cc(Cl)ccc1O`, the minimum inhibitory concentration (MIC) in the series with Mycobacterium kansasii [1] was 1 µM (≈ 0.316 µg/mL); in series [2], 2 µM (≈ 0.631 µg/mL); in the series with Mycobacterium kansasii [3] it was 1 µM (≈ 0.316 µg/mL); in [5], 2 µM (≈ 0.631 µg/mL); against Mycobacterium kansasii [6], 2 µM (≈ 0.631 µg/mL); against Mycobacterium kansasii [7] it was 1 µM (≈ 0.316 µg/mL). Also, the minimum inhibitory concentration (MIC) with Mycobacterium avium [8] was 8 µM (≈ 2.53 µg/mL); against Mycobacterium kansasii [9] it was 2 µM (≈ 0.631 µg/mL); in the series with Mycobacterium kansasii [10], 2 µM (≈ 0.631 µg/mL); with Mycobacterium avium [11], 8 µM (≈ 2.53 µg/mL).

For the compound `Nc1ccc(C(=O)O)c(O)c1` [AMINOSALICYLIC ACID], the MIC in the series with Mycobacterium kansasii [1] was above 1000 µM; in [2] it was 62.5 µM (≈ 9.57 µg/mL); in the series on Mycobacterium kansasii [3], 125 µM (≈ 19.1 µg/mL); in series [5] it was 62.5 µM (≈ 9.57 µg/mL); against Mycobacterium kansasii [6], 500 µM (≈ 76.6 µg/mL); in the series on Mycobacterium kansasii [7], 1000 µM (≈ 153 µg/mL). The MIC with Mycobacterium avium [8] was determined as 32 µM (≈ 4.9 µg/mL); in the series on Mycobacterium kansasii [9] it was 125 µM (≈ 19.1 µg/mL); with Mycobacterium kansasii [10], 32 µM (≈ 4.9 µg/mL); against Mycobacterium avium [11] it was 125 µM (≈ 19.1 µg/mL).
